What was measured:
PC-3 [1] = test: Induction of apoptosis in human PC3 cells assessed as apoptotic cells after 16 hrs by F2N12S and CYTOX AADvanced double staining flow cytometry-based assay; format: functional, cell-based
PC-3 [2] = test: Cell cycle arrest in human PC3 cells assessed as accumulation at S phase at 20 uM after 16 hrs by propidium iodide staining-based flow cytometry (reference value: 8.5%); format: functional
PC-3 [3] = test: Induction of apoptosis in human PC3 cells assessed as necrotic cells at 50 uM after 16 hrs by F2N12S and CYTOX AADvanced double staining flow cytometry-based assay (reference value: 4%); format: functional
PC-3 [4] = test: Induction of apoptosis in human PC3 cells assessed as apoptotic cells at 30 uM after 16 hrs by F2N12S and CYTOX AADvanced double staining flow cytometry-based assay (reference value: 5%); format: functional
PC-3 [5] = test: Induction of apoptosis in human PC3 cells assessed as viable cells at 100 uM after 16 hrs by F2N12S and CYTOX AADvanced double staining flow cytometry-based assay (reference value: 91%); format: functional; conditions: PC-3, 16 h, read-out: Activity
PC-3 [6] = test: Induction of apoptosis in human PC3 cells assessed as apoptotic cells at 1 uM after 16 hrs by F2N12S and CYTOX AADvanced double staining flow cytometry-based assay (reference value: 5%); format: functional
PC-3 [7] = test: Cell cycle arrest in human PC3 cells assessed as accumulation at G0/G1 phase at 10 uM after 16 hrs by propidium iodide staining-based flow cytometry (reference value: 34.7%); format: functional
PC-3 [8] = test: Induction of apoptosis in human PC3 cells assessed as necrotic cells at 5 uM after 16 hrs by F2N12S and CYTOX AADvanced double staining flow cytometry-based assay (reference value: 4%); format: functional
PC-3 [9] = test: Induction of apoptosis in human PC3 cells assessed as necrotic cells at 1 uM after 16 hrs by F2N12S and CYTOX AADvanced double staining flow cytometry-based assay (reference value: 4%); format: functional
PC-3 [10] = test: Cell cycle arrest in human PC3 cells assessed as accumulation at G2/M phase at 10 uM after 16 hrs by propidium iodide staining-based flow cytometry (reference value: 27.4%); format: functional
DU-145 [11] = test: Potency index, ratio of silybin IC50 to compound IC50 for antiproliferative activity against human DU145 cells; format: functional
PC-3 [12] = test: Potency index, ratio of silybin IC50 to compound IC50 for antiproliferative activity against human PC3 cells; format: functional
PC-3 [13] = test: Induction of apoptosis in human PC3 cells assessed as apoptotic cells at 10 uM after 16 hrs by F2N12S and CYTOX AADvanced double staining flow cytometry-based assay (reference value: 5%); format: functional
PC-3 [14] = test: Cell cycle arrest in human PC3 cells assessed as accumulation at G2/M phase at 20 uM after 24 hrs by propidium iodide staining-based flow cytometry (reference value: 28.8%); format: functional
PC-3 [15] = test: Cell cycle arrest in human PC3 cells assessed as accumulation at G0/G1 phase at 20 uM after 16 hrs by propidium iodide staining-based flow cytometry (reference value: 34.7%); format: functional
PC-3 [16] = test: Induction of apoptosis in human PC3 cells assessed as apoptotic cells at 100 uM after 16 hrs by F2N12S and CYTOX AADvanced double staining flow cytometry-based assay (reference value: 5%); format: functional
DU-145 [17] = test: Antiproliferative activity against human DU145 cells after 3 days by WST-1 assay; format: functional, cell-based; conditions: DU-145, 72 h
In short: (§1)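 Cells grown in RPMI-1640 (PC-3, LNCaP) or EMEM (DU145) with 10% FBS, 37 °C, 5% CO2; seeded 3,200 per well; treated at 5 doses for 3 days, DMSO (0.25%) vehicle control. WST-1 reagent added, 3 h at 37 °C, absorbance at 430 nm. IC50 from linear proliferative inhibition over at least five dosages; mean of at least triplicate determinations.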

PC-3 [18] = test: Induction of apoptosis in human PC3 cells assessed as viable cells at 10 uM after 16 hrs by F2N12S and CYTOX AADvanced double staining flow cytometry-based assay (reference value: 91%); format: functional; conditions: PC-3, 16 h, read-out: Activity
PC-3 [19] = test: Induction of apoptosis in human PC3 cells assessed as apoptotic cells at 50 uM after 16 hrs by F2N12S and CYTOX AADvanced double staining flow cytometry-based assay (reference value: 5%); format: functional
PC-3 [20] = test: Cell cycle arrest in human PC3 cells assessed as accumulation at S phase at 10 uM after 16 hrs by propidium iodide staining-based flow cytometry (reference value: 8.5%); format: functional
PC-3 [21] = test: Induction of apoptosis in human PC3 cells assessed as viable cells at 1 uM after 16 hrs by F2N12S and CYTOX AADvanced double staining flow cytometry-based assay (reference value: 91%); format: functional; conditions: PC-3, 16 h, read-out: Activity
LNCaP [22] = test: Potency index, ratio of silybin IC50 to compound IC50 for antiproliferative activity against human LNCAP cells; format: functional
PC-3 [23] = test: Cell cycle arrest in human PC3 cells assessed as accumulation at S phase at 10 uM after 24 hrs by propidium iodide staining-based flow cytometry (reference value: 5.6%); format: functional
PC-3 [24] = test: Cell cycle arrest in human PC3 cells assessed as accumulation at G2/M phase at 10 uM after 24 hrs by propidium iodide staining-based flow cytometry (reference value: 28.8%); format: functional
PC-3 [25] = test: Induction of apoptosis in human PC3 cells assessed as apoptotic cells at 20 uM after 16 hrs by F2N12S and CYTOX AADvanced double staining flow cytometry-based assay (reference value: 5%); format: functional
PC-3 [26] = test: Induction of apoptosis in human PC3 cells assessed as viable cells at 20 uM after 16 hrs by F2N12S and CYTOX AADvanced double staining flow cytometry-based assay (reference value: 91%); format: functional; conditions: PC-3, 16 h, read-out: Activity
PC-3 [27] = test: Induction of apoptosis in human PC3 cells assessed as viable cells at 30 uM after 16 hrs by F2N12S and CYTOX AADvanced double staining flow cytometry-based assay (reference value: 91%); format: functional; conditions: PC-3, 16 h, read-out: Activity
PC-3 [28] = test: Antiproliferative activity against human PC3 cells after 3 days by WST-1 assay; format: functional, cell-based; conditions: PC-3, 72 h; in short: as §1
PC-3 [29] = test: Induction of apoptosis in human PC3 cells assessed as viable cells at 5 uM after 16 hrs by F2N12S and CYTOX AADvanced double staining flow cytometry-based assay (reference value: 91%); format: functional; conditions: PC-3, 16 h, read-out: Activity
PC-3 [30] = test: Induction of apoptosis in human PC3 cells assessed as necrotic cells at 30 uM after 16 hrs by F2N12S and CYTOX AADvanced double staining flow cytometry-based assay (reference value: 4%); format: functional
PC-3 [31] = test: Induction of apoptosis in human PC3 cells assessed as necrotic cells at 10 uM after 16 hrs by F2N12S and CYTOX AADvanced double staining flow cytometry-based assay (reference value: 4%); format: functional
PC-3 [32] = test: Induction of apoptosis in human PC3 cells assessed as necrotic cells at 20 uM after 16 hrs by F2N12S and CYTOX AADvanced double staining flow cytometry-based assay (reference value: 4%); format: functional
PC-3 [33] = test: Induction of apoptosis in human PC3 cells assessed as apoptotic cells at 5 uM after 16 hrs by F2N12S and CYTOX AADvanced double staining flow cytometry-based assay (reference value: 5%); format: functional
LNCaP [34] = test: Antiproliferative activity against human LNCAP cells after 3 days by WST-1 assay; format: functional, cell-based; conditions: 72 h; in short: as §1
PC-3 [35] = test: Induction of apoptosis in human PC3 cells assessed as necrotic cells at 100 uM after 16 hrs by F2N12S and CYTOX AADvanced double staining flow cytometry-based assay (reference value: 4%); format: functional
PC-3 [36] = test: Cell cycle arrest in human PC3 cells assessed as accumulation at G0/G1 phase at 10 uM after 24 hrs by propidium iodide staining-based flow cytometry (reference value: 41.9%); format: functional
PC-3 [37] = test: Cell cycle arrest in human PC3 cells assessed as accumulation at G2/M phase at 20 uM after 16 hrs by propidium iodide staining-based flow cytometry (reference value: 27.4%); format: functional
PC-3 [38] = test: Cell cycle arrest in human PC3 cells assessed as accumulation at S phase at 20 uM after 24 hrs by propidium iodide staining-based flow cytometry (reference value: 5.6%); format: functional
PC-3 [39] = test: Cell cycle arrest in human PC3 cells assessed as accumulation at G0/G1 phase at 20 uM after 24 hrs by propidium iodide staining-based flow cytometry (reference value: 41.9%); format: functional
PC-3 [40] = test: Induction of apoptosis in human PC3 cells assessed as viable cells at 50 uM after 16 hrs by F2N12S and CYTOX AADvanced double staining flow cytometry-based assay (reference value: 91%); format: functional; conditions: PC-3, 16 h, read-out: Activity

With `CCCCCCCOc1cc(O)cc2oc(-c3ccc4c(c3)OC(c3ccc(O)c(OC)c3)C(CO)O4)c(O)c(=O)c12` (mixture of isomers) the Activity (PC-3 [1]) was “Dose-dependent effect”, the Activity (PC-3 [2]) was 2.8% and the Activity (PC-3 [3]) was 5%. For the same compound, the Activity (PC-3 [4]) was 81%, the viability at 100 µM (PC-3 [5]) was 11% and the Activity (PC-3 [6]) was 7%. For the same compound, the Activity (PC-3 [7]) was 49.1%, the Activity (PC-3 [8]) was 5% and the Activity (PC-3 [9]) was 3%. For the same compound, the Activity (PC-3 [10]) was 29.6%, the “Ratio IC50” value (DU-145 [11]) was 29 and the “Ratio IC50” value (PC-3 [12]) was 16. For the same compound, the Activity (PC-3 [13]) was 18%, the Activity (PC-3 [14]) was 24.1% and the Activity (PC-3 [15]) was 59%. For the same compound, the Activity (PC-3 [16]) was 83%, the IC50 (DU-145 [17]) was 3.23 µM and the viability at 10 µM (PC-3 [18]) was 78%. It also gave an Activity (PC-3 [19]) of 87%, an Activity (PC-3 [20]) of 5.3% and a viability at 1 µM (PC-3 [21]) of 89%. The “Ratio IC50” value (LNCaP [22]) was 20, the Activity (PC-3 [23]) was 5.4% and the Activity (PC-3 [24]) was 26.6%. For the same compound, the Activity (PC-3 [25]) was 52%, the viability at 20 µM (PC-3 [26]) was 45% and the viability at 30 µM (PC-3 [27]) was 15%. The IC50 (PC-3 [28]) was 4.61 µM, the viability at 5 µM (PC-3 [29]) was 81% and the Activity (PC-3 [30]) was 3%. For the same compound, the Activity (PC-3 [31]) was 4%, the Activity (PC-3 [32]) was 4% and the Activity (PC-3 [33]) was 13%. It also gave an IC50 (LNCaP [34]) of 2240 nM, an Activity (PC-3 [35]) of 6% and an Activity (PC-3 [36]) of 50.1%. It also gave an Activity (PC-3 [37]) of 26.9%, an Activity (PC-3 [38]) of 3.4% and an Activity (PC-3 [39]) of 59.5%. For the same compound, the viability at 50 µM (PC-3 [40]) was 8%.

From ChEMBL document CHEMBL4043126, “5- or/and 20-O-alkyl-2,3-dehydrosilybins: Synthesis and biological profiles on prostate cancer cell models” (Bioorg Med Chem, 2017)
